Experimental data taken from ChEMBL document CHEMBL4385626, “SAR optimization studies on modified salicylamides as a potential treatment for acute myeloid leukemia through inhibition of the CREB pathway” (Bioorg Med Chem Lett, 2019).

How the values were obtained:
Assay type in all cases: functional, cell-based
[1] = tested on: NALM-6; assay: Cytotoxicity against human NALM6 cells incubated for 3 days by CellTiter-Glo luminescent assay; settings: NALM-6, 72 h
Method in brief: (§1)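 CellTiter-Glo viability read-out on leukemia cell lines. IC50 reported as the average of triplicates.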

[2] = tested on: KG-1; assay: Cytotoxicity against human KG1 cells incubated for 3 days by CellTiter-Glo luminescent assay; settings: KG-1, 72 h; method in brief: as §1
[3] = tested on: Jurkat; assay: Cytotoxicity against human Jurkat cells incubated for 3 days by CellTiter-Glo luminescent assay; settings: 72 h; method in brief: as §1
[4] = tested on: HL-60; assay: Cytotoxicity against human HL60 cells incubated for 3 days by CellTiter-Glo luminescent assay; settings: HL-60, 72 h; method in brief: as §1

| SMILES | IC50 [1] [µM] | IC50 [2] [µM] | IC50 [3] [µM] | IC50 [4] [µM] |
| --- | --- | --- | --- | --- |
| O=C(Nc1ccc(Cl)c(Cl)c1)c1cc(F)ccc1O | 1.37 | 0.76 | 0.67 | 0.66 |
| O=C(Nc1ccc(Cl)cc1Cl)c1ccc2cccnc2c1O | 0.45 | 3.56 | 0.43 | 0.61 |
| O=C(Nc1ccc(C(F)(F)F)cc1)c1cc(Br)c(F)cc1O | 1.3 | 0.82 | 0.88 | 0.45 |
| N#Cc1ccc(NC(=O)c2ccc(-c3ccccc3)cc2O)cc1 | – | 0.41 | – | 0.7 |
| N#Cc1ccc(CC(=O)c2cc(F)ccc2O)cc1 | – | > 10 | – | > 10 |
| N#Cc1ccc(NC(=O)c2ccc3cccnc3c2O)c(Cl)c1 | 0.42 | 3.67 | 0.55 | 0.91 |
| N#Cc1ccc(NC(=O)c2cc(-c3ccccc3)ccc2O)cc1 | – | 1.3 | – | 1.35 |
| O=C(Nc1cc(Cl)cc(Cl)c1)c1cc(F)ccc1O | 1.44 | 0.78 | 0.71 | 0.6 |
| N#Cc1ccc(NC(=O)c2ccc(-c3ccncc3)cc2O)cc1 | – | 8.84 | – | 7.09 |
| COc1cccc(C(=O)Nc2ccc(C#N)cc2)c1O | – | > 10 | – | > 10 |
| N#Cc1ccc(NC(=O)c2cccc3cc[nH]c23)cc1 | – | > 10 | – | > 10 |
| O=C(Nc1ccc(OC(F)(F)F)c(Cl)c1)c1cc(Cl)ccc1O | 1.05 | 0.46 | 0.84 | 0.45 |
| O=C(Nc1ccc(C(F)(F)F)cc1)c1ccc(C(F)(F)F)cc1O | 1.12 | 0.78 | 0.82 | 0.38 |
| N#Cc1ccc(NC(=O)c2cc(Cl)ccc2O)c(Cl)c1 | 0.73 | 0.86 | 0.62 | 0.5 |
| N#Cc1ccc(NC(=O)c2ccc(Br)cc2O)cc1Cl | 0.92 | 0.96 | 0.75 | 0.44 |
| O=C(Nc1ccc(Cl)cc1)c1ccc2cccnc2c1O | 0.38 | 3.3 | 0.51 | 0.63 |
| N#Cc1ccc(NC(=O)c2cc(Cl)c(-c3ccccc3)cc2O)cc1 | – | 0.48 | – | 0.52 |
| COc1cc2ccccc2cc1C(=O)Nc1ccc(C#N)cc1 | – | > 10 | – | > 10 |
| N#Cc1ccc(NC(=O)c2ccc(C(F)(F)F)cc2O)cc1 | – | 1.44 | – | 1.03 |
| COc1ccc(C(=O)Nc2ccc(C#N)cc2)c(O)c1 | – | 5.43 | – | 5.47 |
| CC(=O)Oc1cc2ccccc2cc1C(=O)Nc1ccc(C#N)cc1 | – | 1.7 | – | 1.69 |

| SMILES | IC50 [1] [µM] | IC50 [2] [µM] | IC50 [3] [µM] | IC50 [4] [µM] |
| --- | --- | --- | --- | --- |
| O=C(Nc1ccc(C(F)(F)F)cc1)c1ccc2cccnc2c1O | 0.38 | 3.51 | 0.55 | 0.68 |
| O=C(Nc1ccc(Br)c(Cl)c1)c1cc(F)ccc1O | 1.25 | 0.67 | 0.86 | 0.6 |
| O=C(Nc1ccc(C(F)(F)F)cc1)c1ccc(Br)cc1O | 0.69 | 0.34 | 0.5 | 0.36 |
| N#Cc1ccc(NC(=O)c2c(O)ccc3ccccc23)cc1 | – | 3.76 | – | 4.43 |
| Cc1ccc(O)c(C(=O)Nc2ccc(C#N)cc2)c1 | – | 3.37 | – | 3.92 |
| O=C(Nc1cc(C(F)(F)F)cc(C(F)(F)F)c1)c1cc(Cl)c(F)cc1O | 2.13 | 0.47 | 0.73 | 0.43 |
| N#Cc1ccc(NC(=O)c2cc(-c3cccnc3)ccc2O)cc1 | – | 8.33 | – | 7.96 |
| N#Cc1ccc(NC(=O)c2ccc3ccccc3c2O)cc1 | – | 2.72 | – | 3.41 |
| CN(C(=O)c1cc(F)ccc1O)c1ccc(C#N)cc1 | – | > 10 | – | > 10 |
| N#Cc1ccc(NC(=O)c2cccc(F)c2O)cc1 | – | 9.69 | – | 5.39 |
| N#Cc1ccc(NC(=O)c2ccccc2O)cc1 | – | 5.37 | – | 4.62 |
| N#Cc1ccc(Nc2n[nH]c3ccccc23)cc1 | – | > 10 | – | > 10 |
| N#Cc1ccc(NC(=O)c2cc(Br)c3cccnc3c2O)cc1 | 0.21 | – | 0.23 | 0.33 |
| CS(=O)(=O)Nc1ccc(Cl)cc1C(=O)Nc1ccc(C#N)cc1 | – | > 10 | – | > 10 |
| N#Cc1ccc(NC(=O)c2cccc(Br)c2O)cc1 | – | 3.26 | – | 2.91 |
| N#Cc1ccc(NC(=O)c2cc(Cc3ccccc3)ccc2O)cc1 | – | 1.93 | – | 1.74 |
| N#Cc1ccc(NC(=O)c2ccc3cccnc3c2O)c(C#N)c1 | 0.35 | 3.77 | 0.27 | 0.89 |
| O=C(Nc1cc(C(F)(F)F)cc(C(F)(F)F)c1)c1ccc(-c2ccccc2)cc1O | 1.58 | 0.86 | 1.24 | 1.14 |
| N#Cc1ccc(NC(=O)c2cc(C(F)(F)F)ccc2O)cc1 | – | 4.81 | – | 3.12 |
| O=C(Nc1cccc(OC(F)(F)F)c1)c1cc(F)ccc1O | 1.37 | 0.83 | 0.7 | 0.73 |
| O=C(Nc1ccc(Cl)cc1Cl)c1cc(F)ccc1O | 1.62 | 0.85 | 0.88 | 0.89 |

| SMILES | IC50 [1] [µM] | IC50 [2] [µM] | IC50 [3] [µM] | IC50 [4] [µM] |
| --- | --- | --- | --- | --- |
| O=C(Nc1ccc(OC(F)(F)F)cc1)c1cc(F)ccc1O | 1.21 | 0.78 | 0.81 | 0.85 |
| N#Cc1cccc(NC(=O)c2cc(F)ccc2O)c1 | – | 9.1 | – | 7.75 |
| O=C(Nc1ccc(C(F)(F)F)cc1)c1cc(Cl)c(-c2ccccc2)cc1O | 0.8 | 0.77 | 1.16 | 0.49 |
| O=C(Nc1ccc(OC(F)(F)F)cc1Cl)c1cc(Cl)ccc1O | 1.35 | 0.62 | 0.88 | 0.65 |
| Cc1cccc(O)c1C(=O)Nc1ccc(C#N)cc1 | – | 7.94 | – | 6.86 |
| O=C(Nc1ccc(C(F)(F)F)cc1)c1ccc(F)cc1O | 1.53 | 0.74 | 0.8 | 0.68 |
| O=C(Nc1cc(C(F)(F)F)cc(C(F)(F)F)c1)c1ccc(Br)cc1O | 1.2 | 0.83 | 0.93 | 0.27 |
| N#Cc1ccc(NC(=O)c2c(O)cccc2F)cc1 | – | > 10 | – | > 10 |
| N#Cc1ccc(NC(=O)c2ccc[nH]c2=O)cc1 | – | > 10 | – | > 10 |
| N#Cc1ccc(NC(=O)c2ccc(Br)cc2O)cc1 | – | 1.45 | – | 1.21 |
| N#Cc1ccc2nc(-c3ccccc3O)[nH]c2c1 | – | > 10 | – | > 10 |
| N#Cc1ccc(NC(=O)c2cc(-c3ccncc3)ccc2O)cc1 | – | 7.99 | – | 5.41 |
| O=C(Nc1ccccc1)c1cc(F)ccc1O | – | > 10 | – | > 10 |
| Cc1cccc(C(=O)Nc2ccc(C#N)cc2)c1O | – | 8.98 | – | > 10 |
| N#Cc1ccc(NS(=O)(=O)c2cc(F)ccc2O)cc1 | – | > 10 | – | > 10 |
| Cc1ccc(C(=O)Nc2ccc(C#N)cc2)c(O)c1 | – | 2.56 | – | 2.42 |
| N#Cc1ccc(NC(=O)c2ccc(Cl)cc2O)cc1 | – | 1.92 | – | 1.3 |
| N#Cc1ccc(NC(=O)c2ccc(-c3cccnc3)cc2O)cc1 | – | 7.94 | – | 6.66 |
| N#Cc1ccc(NC(=O)c2ccc(F)cc2O)cc1 | – | 3.15 | – | 1.38 |
| N#Cc1ccc(NC(=O)c2cc(Br)c(-c3ccccc3)cc2O)cc1 | – | 0.85 | – | 0.7 |
| N#Cc1ccc(NC(=O)c2cc(F)ccc2O)cc1 | – | 2.67 | – | 1.42 |
